Shown is part of a subset that was picked to be rich in hits.
Jurkat NFkB inh – inhibitors of the PMA/ionomycin-induced NF-kB reporter in Jurkat cells; PMA/ionomycin-induced NF-kB luciferase reporter, luminescence; inhibition, % at 4 µM; actives 0.53% (n = 330,000); AID 435003; in the data active = inhibition above about 50%
697 NFkB inh – lowers PMA/ionomycin-induced NF-kB signal in 697 B cells | 697 B-cell NF-kB luciferase reporter, 16 h | inhibition, % at 4 µM | actives 0.33% (n = 330,000); in the data active = inhibition above about 35%
UPR XBP1 act – adaptive UPR (XBP1) activation. CHO-XBP1 luciferase reporter, IRE1-XBP1 UPR activation, luminescence; percent of tunicamycin response, DMSO as zero. activation, % at 20 µM. actives 0.33% (n = 330,000);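 active = versus positive control, 20 µM dose yields 30% or more activation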;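 note: 100% = tunicamycin at 10 µg/mL and 0% = DMSO only wells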
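incubation = overnight seeding at 37 °C, 6 h compound treatment at 37 °C | assay system = CHO-XBP1 cells stably carrying IRE1-XBP1-driven luciferase reporter | input = 1000 cells per well | detection = luciferase luminescence | dosing = single point, 20 µM final compound, 1% DMSO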
CHOP inhibitor – CHOP inhibition in unfolded protein response; CHO-K1 CHOP-promoter luciferase, tunicamycin-induced, 15-18 h; inhibition, % at 10 µM; actives 3.8% (n = 220,000); AID 2732;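 active = compounds that reduced the stress-induced luciferase reporter signal by more than about 70% of percent inhibition, limit read from the data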;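 note: 0% = tunicamycin plus vehicle and 100% = wells without tunicamycin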
UPR CHOP act – apoptotic UPR (CHOP) activation; activation, % at 10 µM; actives 0.34% (n = 330,000); CHO-CHOP luciferase reporter, luminescence; percent of tunicamycin response over DMSO baseline;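 active = at 10 µM dose, activation of 40% or more, normalized to positive control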;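 note: 100% = tunicamycin at 10 µg/mL and 0% = DMSO alone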
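Test system: CHO-CHOP cells, stable luciferase reporter of PERK-eIF2a-CHOP signalling | Quantity: 500 CHO-CHOP cells per well | Buffer or medium: F12 plus 10% serum | Compound dosing: 10 µM single point, 0.5% DMSO | Schedule: 6 h compound treatment, 37 °C | Signal: Luciferase luminescence | Control set: Tunicamycin high control, DMSO low control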
CHOP inh conf – confirmation of CHOP induction inhibitors. shares compounds with CHOP inhibitor. CHO-CHOP promoter luciferase reporter, tunicamycin-induced, luminescence. inhibition, % at 10 µM. actives 45% (n = 2,100);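 active = mean of three repeat readings of reporter signal inhibition above a set limit, cut at about 70% in these data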;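 note: 0% = tunicamycin plus vehicle and 100% = wells lacking tunicamycin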
The depositor's hits bear a star; . = not tested or not shown.

SMILES	Jurkat NFkB inh	697 NFkB inh	UPR XBP1 act	CHOP inhibitor	UPR CHOP act	CHOP inh conf
C=CCC[C@@H](Cc1ccc(F)cc1)C(=O)OCCNC(=O)[C@H](CC=C)CC(=O)NCCO	4.7	-5.2	0.1	.	0.3	.
CC(C)c1nnc(N2C(=O)c3oc4ccccc4c(=O)c3C2c2ccco2)s1 (centres undefined)	-2.5	-10.3	0.7	111.6*	0.3	110.0*
COc1ccc(C2=CC(=O)C[C@H](c3ccc(OC)cc3)C2)cc1	-15.9	-6.7	-0.5	.	1.6	.
CN(CCCC(=O)NCCc1ccccc1)S(=O)(=O)c1ccc([N+](=O)[O-])cc1	-14.6	23.1	-2.9	.	-0.2	.
CCc1cc(-c2nc(N)ncc2-c2csc(C)n2)c(O)cc1OC	3.8	-17.0	6.8	6.5	4.0	.
CCc1ccc(OCC(=O)NC(NC(=S)Nc2ccc(C)cc2C)C(Cl)(Cl)Cl)cc1 (centres undefined)	-1.9	2.7	2.1	108.1*	2.7	113.3*
OC(c1ccc(OCc2ccccc2)cc1)c1nnc(-c2ccccc2)o1 (centres undefined)	-9.3	-18.6	-2.6	97.1*	-1.8	-33.4
CN(C(=O)c1ccccc1Cl)c1ccccc1C(=O)NCCc1ccccc1	-7.0	6.9	-3.5	.	-0.1	.
Cn1nc(-c2ccc(Cl)cc2)c2cc(C(=O)N3CCN(c4ccccc4)CC3)sc21	14.9	-2.7	-3.1	49.6	0.5	.
O=C(Nc1nc2ccccc2s1)C1CC(=O)N(c2ccc(Br)cc2)C1 (centres undefined)	12.4	18.7	-2.1	96.2*	-1.3	12.8
C/C(=N\NC(=O)c1ccc(CSc2nc(C)cc(C)n2)cc1)c1ccco1	7.2	-19.2	1.3	-3.1	-0.9	.
Cc1ccc(CN2C(=O)N/C(=C/c3ccc4c(c3)n(C)c(=O)n4C)C2=O)cc1	-8.1	3.8	2.6	106.3*	0.4	55.4
Cc1cccc(NC(=O)/C(=C\c2ccc([N+](=O)[O-])o2)NC(=O)c2ccc(Cl)cc2)c1	.	.	.	101.1*	.	9.5
COc1ccc2[nH]c3c(=O)n(/N=C/[C@H]4C(C)C=C(C)CC4C)c(=O)[nH]c3c2c1 (some centres undefined)	1.7	2.4	0.7	108.9*	1.9	16.4
COc1ccc2c(c1)-c1c(ssc1=S)C(C)(C)N2	23.1	12.8	4.7	42.7	-2.0	.
COc1ccc(C2=C/C(=C/c3cccnc3)C(=O)O2)cc1OC	-5.6	-12.9	0.3	104.6*	0.3	14.1
O=C1c2cccnc2C(=O)N1Cc1ccc(F)cc1S(=O)(=O)NCc1ccco1	-0.4	0.8	-2.9	.	-1.6	.
Cc1ccc(C(=O)Nc2cccc(C(=O)N/N=C/c3ccc(O)cc3)c2)cc1	15.7	-86.6	-3.5	.	-0.6	.
CCCOc1ccccc1C1CC(=O)NC(C)=C1C(=O)OCC(C)C (centres undefined)	-7.3	-40.2	1.2	99.1*	1.5	116.1*
O=C(Nc1cccc(Cl)c1Cl)c1cc(S(=O)(=O)NCCc2ccccc2)ccc1F	13.2	21.9	-1.8	97.2*	-0.3	88.4*
COc1ccc(/C=N\NC(=O)COc2ccc(C(C)(C)C)cc2)cc1Cn1nc(C)cc1C	9.4	0.0	-5.4	109.7*	1.6	104.2*
CCOC(=O)C1CCCN(S(=O)(=O)c2cccc3cccnc23)C1 (centres undefined)	7.4	12.8	-1.9	-6.3	-2.0	.
COc1ccc(N2C(=O)CC(Sc3nnc(-c4ccccc4)o3)C2=O)cc1 (centres undefined)	-1.1	-26.8	-6.7	108.8*	-10.0	5.4
COc1ccc(-c2nn3c(-c4ccccc4)nnc3s2)cc1	8.4	-3.4	4.4	60.1	0.2	.
Cc1ccc(C(=C2C3C=CC2C2C(=O)NC(=O)C32)c2ccc(C)cc2)cc1 (centres undefined)	-3.7	-6.9	-1.9	107.9*	-0.1	14.0
SMILES	Jurkat NFkB inh	697 NFkB inh	UPR XBP1 act	CHOP inhibitor	UPR CHOP act	CHOP inh conf
CCc1ccc2c(COC(=O)c3n[nH]c4ccccc34)cc(=O)oc2c1	-43.0	-48.9	1.2	100.5*	1.1	17.9
Cc1ccc(NC(=O)C(OC(=O)c2ccccc2Cl)c2ccccc2)cc1Cl (centres undefined)	-1.6	4.9	-3.8	10.6	0.5	.
CC(C)(C)c1ccc(-c2n[nH]c(=S)n2C2CCCC2)cc1	3.1	-2.3	-0.3	107.2*	0.0	121.4*
Cc1cc(C)c2c(c1)/C(=N/NS(=O)(=O)c1ccc(Br)cc1)CCC2	5.4	-4.6	0.0	105.8*	0.7	82.0*
CC(C)CCn1c(SCc2ccc(Cl)cc2)nc2c1c(=O)[nH]c(=O)n2C	21.8	-29.4	17.7	96.5*	0.5	93.2*
CCn1c(=O)n(CC(=O)NCC2CCCO2)c(=O)c2c3c(sc21)COC(C)(C)C3 (centres undefined)	6.0	-0.5	-2.0	.	1.4	.
CC(C)(C)NC(=O)C(c1ccccn1)N(C(=O)c1csnn1)C1CCCC1 (centres undefined)	-4.5	3.7	-3.1	-32.7	-0.1	.
C(=N\Nc1nc(N2CCCCC2)nc(N2CCCCC2)n1)/c1c[nH]c2ccccc12	-11.7	-4.6	1.5	100.8*	5.7	42.2
COc1cc(/C=C2\SC(=O)NC2=O)ccc1Oc1ccc([N+](=O)[O-])cc1[N+](=O)[O-]	-3.7	25.0	-0.7	29.8	0.1	.
CC(C)(C)C1CCC(C(=O)OCC(=O)c2ccc[nH]2)CC1 (centres undefined)	7.0	6.7	-1.7	101.1*	3.8	100.0*
CCN(CC)S(=O)(=O)c1ccc(O)c(NS(=O)(=O)c2ccccc2F)c1	-8.0	20.9	-1.5	12.4	-1.5	.
Cc1nonc1C1CCCN1Cc1nc(-c2ccccc2Cl)oc1C (centres undefined)	-6.6	-0.7	3.7	14.2	1.5	.
Cc1cnc(C(=O)OCC(=O)Nc2ccc(Cl)cc2)cn1	9.5	11.7	-3.7	-11.0	-1.4	.
O=C(Nc1ccccc1C(F)(F)F)c1cc(-c2cccc(O)c2)on1	-65.6	-19.9	-1.3	96.8*	2.2	-9.3
Cc1sc(NC(=O)c2ccccc2)c(C(c2ccc(Cl)cc2)N2CCN(CCO)CC2)c1C (centres undefined)	7.7	10.7	1.6	104.2*	0.3	2.1
CC(C)Oc1ccc(CNC(=S)N/N=C/c2ccc([N+](=O)[O-])cc2)cc1	-19.2	-13.5	-0.1	98.1*	0.5	101.6*
CC(C)CCN(C(=O)Cc1ccc(Cl)c(Cl)c1)c1c(N)n(Cc2ccccc2)c(=O)[nH]c1=O	4.8	23.5	7.8	103.4*	6.8	108.4*
COc1ccccc1NC(=O)Nc1cc(F)ccc1F	-5.7	-9.7	1.4	16.0	3.1	.
CC(C)Cc1ccc(C(C)C(=O)Nc2nccs2)cc1 (centres undefined)	17.6	-29.7	0.3	96.2*	0.2	94.1*
OCC1(Cc2ccccc2)CCN(Cc2cnc(-c3cccc4ccccc34)nc2)CC1	11.8	13.8	0.3	36.1	-0.6	.
O=c1c2cc3c(cc2[nH]c(=S)n1Cc1ccco1)OCO3	4.8	10.5	-0.2	-43.0	-2.4	.

Source: PubChem BioAssay (several laboratories)
